The record followed here is ChEMBL document CHEMBL1124929, “Indolo[2,1-a]isoquinolines. Syntheses, steroid hormone receptor binding affinities, and cytostatic activity” (1990).

Assay [1] concerns the target T1, Androgen Receptor (Bos taurus) (UniProt Q5EM59).
T1 sequence (whole entry): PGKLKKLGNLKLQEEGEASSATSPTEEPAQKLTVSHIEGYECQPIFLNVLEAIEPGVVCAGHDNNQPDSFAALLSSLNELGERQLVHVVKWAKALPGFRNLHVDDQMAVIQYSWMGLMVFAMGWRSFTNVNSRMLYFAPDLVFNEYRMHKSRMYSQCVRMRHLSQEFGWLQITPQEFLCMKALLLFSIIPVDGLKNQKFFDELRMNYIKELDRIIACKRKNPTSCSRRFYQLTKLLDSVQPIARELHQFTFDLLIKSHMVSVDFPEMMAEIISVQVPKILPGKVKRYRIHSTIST
In words: Relative binding affinity(RBA) for 50% displacement of [3H]mibolerone from Androgen receptor compared to testorone. Summed up: (§1)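 Receptor source was calf uterine cytosol (105000g supernatant, 3 mg/mL protein in assay). Buffers were Tris/EDTA pH 7.4, with NaN₃ for ER, molybdate/glycerol for AR, and sucrose for PR. Tracers were 1 nM [³H]estradiol, [³H]mibolerone or [³H]Org 2058. Incubation was at 0–4 °C for 16 h (ER) or 2 h (AR, PR), with 4–6 competitor concentrations. Nonspecific binding used 2 µM of the unlabeled hormone. Separation was by dextran-coated charcoal. RBA is the ratio of IC50 values for hormone and compound ×100, mean of two triplicate experiments.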

In assay [2] the test system is MDA-MB-231. Kind of assay: Effect on [3H]-thymidine incorporation into MDA-MB 231 human breast cancer cells at 1x10E-6M. It is filed as functional. Summed up:
(§2)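 Cells were seeded at ~2 × 10⁴ per well, treated from the next day in 0.1% DMSO, with DMSO controls. MCF-7 cells were held in charcoal-stripped NCS for 2 weeks, treated for 5 days and re-dosed on day 4. MDA-MB 231 cells were grown in McCoy 5a/10% NCS and treated for 2 days. At the end, 1 µCi [³H]thymidine per well was added for 2 h. Result is % T/C, mean of three experiments × six dishes.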
A general note: Uptake of a labelled nucleoside into DNA is a usual measure of proliferation.

The subject of assay [3] is MCF7. In words: Effect on hormone-dependent MCF-7 human breast cancer cell proliferation at 1x10E-7M. Format: functional. In short, it runs like this:
(§3)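 Cells were plated at about 2 × 10⁴ per well in six-well dishes. MCF-7 cells were grown in modified improved MEM with 5% NCS, switched to charcoal-treated NCS two weeks before the test, and exposed for 5 days with a re-dose on day 4. MDA-MB 231 cells were grown in McCoy 5a with 10% NCS and exposed for 2 days. Compounds were given 1 day after plating in 0.1% DMSO, with DMSO-matched controls. Read-out was cell number as % T/C, mean of three experiments with six dishes.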

The subject of assay [4] is MCF7. In words: Effect on hormone-dependent MCF-7 human breast cancer cell proliferation at 5x10E-6M. It is filed as functional. In short, it runs like this: as §3
Assay [5] concerns MCF7. In words: Effect on [3H]thymidine incorporation into MCF-7 human breast cancer cells at 5x10E-6M. It is filed as functional. Summed up: as §2
In assay [6] the target is T2, Estrogen receptor (Mus musculus) (UniProt O08537+P19785). Kind of assay: Estrogenic activity in uterotrophic assay in immature mice at 125 ug subcutaneous dose. Format: functional. In short, it runs like this:
(§4)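 Immature female NMRI mice, 20 days old, in groups of 6-10, were dosed sc once daily for three consecutive days. Compounds were given in PEG/0.9% saline 1:1; vehicle controls were included. Animals were killed 24 h after the last dose. Uteri were fixed in Bouin solution and the effect was taken as uterine dry weight (mg)/body weight (g) ×100, given as mean ± SD.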

Assay [7] addresses T2, Estrogen receptor (Mus musculus). Kind of assay: Estrogenic activity in uterotrophic assay in immature mice at 50.0 ug subcutaneous dose. Format: functional. Summed up: as §4
For assay [8] the target is unchanged. Kind of assay: Estrogenic activity in uterotrophic assay in immature mice at 250 ug subcutaneous dose. Format: functional. In short, it runs like this: as §4
Assay [9] has the same target. In words: Estrogenic activity in uterotrophic assay in immature mice at 10.0 ug subcutaneous dose. It is filed as functional. In short, it runs like this:
as §4

Assay [10] has the same target. Kind of assay: Inhibition of 0.4 ug estrone-stimulated uterine growth in mice at 10.0 ug subcutaneous dose. It is filed as functional. Summed up:
(§5)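 Immature 20-day-old female NMRI mice received sc injections on three consecutive days. Each injection held 0.4 µg estrone plus the compound in PEG/saline 1:1. […] Significance was tested by Mann-Whitney U test.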

Assay [11] addresses T3, Androgen receptor (Mus musculus) (UniProt P19091).
T3 sequence (whole entry): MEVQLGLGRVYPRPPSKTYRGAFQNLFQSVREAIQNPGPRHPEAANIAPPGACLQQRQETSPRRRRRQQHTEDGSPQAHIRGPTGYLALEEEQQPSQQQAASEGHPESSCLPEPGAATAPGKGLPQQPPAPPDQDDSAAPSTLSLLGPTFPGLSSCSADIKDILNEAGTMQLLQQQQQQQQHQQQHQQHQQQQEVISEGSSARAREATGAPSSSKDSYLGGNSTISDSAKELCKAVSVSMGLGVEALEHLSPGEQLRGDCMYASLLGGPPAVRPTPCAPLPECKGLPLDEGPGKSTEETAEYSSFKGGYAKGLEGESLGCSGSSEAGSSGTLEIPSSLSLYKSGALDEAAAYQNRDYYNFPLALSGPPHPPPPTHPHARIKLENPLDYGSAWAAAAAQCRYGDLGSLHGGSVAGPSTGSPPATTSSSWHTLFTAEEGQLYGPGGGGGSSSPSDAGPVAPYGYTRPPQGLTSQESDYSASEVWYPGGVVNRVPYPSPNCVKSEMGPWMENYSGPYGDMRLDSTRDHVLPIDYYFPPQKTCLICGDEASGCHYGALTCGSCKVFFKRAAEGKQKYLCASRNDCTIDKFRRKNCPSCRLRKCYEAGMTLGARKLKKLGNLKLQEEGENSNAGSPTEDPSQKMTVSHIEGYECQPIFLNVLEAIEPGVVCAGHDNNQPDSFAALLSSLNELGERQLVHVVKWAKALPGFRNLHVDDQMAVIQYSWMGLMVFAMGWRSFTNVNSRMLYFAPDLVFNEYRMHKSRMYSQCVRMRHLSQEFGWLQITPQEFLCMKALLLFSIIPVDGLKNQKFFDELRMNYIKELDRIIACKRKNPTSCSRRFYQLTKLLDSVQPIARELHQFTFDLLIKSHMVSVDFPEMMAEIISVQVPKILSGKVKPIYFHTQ
Kind of assay: Inhibition of testosterone-stimulated seminal vesicle growth in castrated mice supplemented with 0.3 mg of TP at 1000.0 ug. Format: functional. In short, it runs like this:
(§6)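 Adult male mice, 23–25 g, six per group, were used intact or castrated via the scrotal route under ether 5 days before the test. Castrates received 0.3 mg testosterone propionate daily. Compounds were injected daily in olive oil for nine days. Seminal vesicles were taken 24 h later, fixed in Bouin solution, dried overnight at 100 °C and weighed. Result is organ mg/body g ×100; % inhibition = [1 − treated/control] × 100.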

Assay [12] addresses T2, Estrogen receptor (Mus musculus). In words: Inhibition of 0.4 ug estrone-stimulated uterine growth in mice at 50.0 ug subcutaneous dose; p<0.01. Format: functional. Summed up: as §5
The next assay is filed under the species Bos taurus. In words: Relative binding affinity(RBA) as ratio of progesterone and compound required to displace [3H]-org 2058 binding to Progesterone receptor by 50%. Summed up:
as §1

The target of assay [13] is T3, Androgen receptor (Mus musculus). In words: Relative effect on seminal vesicle weight in adult and castrated mice at 100 ug dose. It is filed as functional, tissue-based. In short, it runs like this:
as §6

Assay [14] has as its system MDA-MB-231. In words: Cytostatic effect on hormone-independent MDA-MB 231 human breast cancer cell proliferation at 1x10E-6M. It is filed as functional. In short, it runs like this:
as §3

The target in assay [15] is T3, Androgen receptor (Mus musculus). Kind of assay: Inhibition of seminal vesicle weight in intact mice at 10.0 ug.

Molecules are shown by their SMILES.

T2 sequence (O08537 whole entry, looked up): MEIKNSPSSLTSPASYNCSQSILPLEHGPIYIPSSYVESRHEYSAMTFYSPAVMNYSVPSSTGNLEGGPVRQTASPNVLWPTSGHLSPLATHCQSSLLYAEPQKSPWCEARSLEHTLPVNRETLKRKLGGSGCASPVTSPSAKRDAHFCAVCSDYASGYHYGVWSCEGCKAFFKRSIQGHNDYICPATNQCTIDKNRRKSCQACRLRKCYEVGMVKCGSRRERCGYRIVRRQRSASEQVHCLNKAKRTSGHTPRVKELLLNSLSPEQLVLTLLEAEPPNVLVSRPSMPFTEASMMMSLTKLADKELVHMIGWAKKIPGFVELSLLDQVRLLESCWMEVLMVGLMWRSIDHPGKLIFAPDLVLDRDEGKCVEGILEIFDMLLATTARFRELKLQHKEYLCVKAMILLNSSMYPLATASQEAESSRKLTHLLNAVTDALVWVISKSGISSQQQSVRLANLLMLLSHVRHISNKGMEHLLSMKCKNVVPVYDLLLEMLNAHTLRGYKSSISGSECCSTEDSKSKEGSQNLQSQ
T2 sequence (P19785 whole entry, looked up): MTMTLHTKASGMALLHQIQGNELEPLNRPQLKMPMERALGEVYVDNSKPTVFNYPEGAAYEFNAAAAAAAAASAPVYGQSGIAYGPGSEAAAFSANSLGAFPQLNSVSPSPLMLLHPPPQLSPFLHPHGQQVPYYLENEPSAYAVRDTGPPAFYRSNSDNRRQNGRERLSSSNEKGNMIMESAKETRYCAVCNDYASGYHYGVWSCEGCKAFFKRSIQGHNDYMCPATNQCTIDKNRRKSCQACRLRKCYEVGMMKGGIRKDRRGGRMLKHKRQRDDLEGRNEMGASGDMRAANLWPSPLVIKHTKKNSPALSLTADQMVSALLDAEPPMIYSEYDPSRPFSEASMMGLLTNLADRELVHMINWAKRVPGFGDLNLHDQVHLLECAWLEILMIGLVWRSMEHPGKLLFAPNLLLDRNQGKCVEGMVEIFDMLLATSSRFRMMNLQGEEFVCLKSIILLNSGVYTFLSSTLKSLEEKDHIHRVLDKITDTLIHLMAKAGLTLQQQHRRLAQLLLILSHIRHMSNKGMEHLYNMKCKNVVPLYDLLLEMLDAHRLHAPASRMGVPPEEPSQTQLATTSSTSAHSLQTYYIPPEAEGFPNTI

Turning to `CCC1Cc2cc(OC(C)=O)ccc2-c2cc3cc(OC(C)=O)ccc3n21` (stereo unspecified), the RBA in assay [1] was determined as 0.23; in the assay listed under Bos taurus it was 0.13. For the same molecule, the T/C in the assay with MDA-MB-231 [2] was 45%; in the assay with MCF7 [3] it was 80%; in the assay with MCF7 [4], 10%; in the assay with MCF7 [5] it was 4%; in the assay with MDA-MB-231 [14] it was 74%. The Effect in [6] stood at 39.5; in assay [7], 35.8; in assay [8], 53.4; in assay [9] it was 25.5. The inhibition was determined as 12.2% in [10], 17% in assay [11], 25.9% in assay [12] and 22% in [15]. In addition, in assay [13], the Relative seminal vesicle weight was 54.5.

One may read the T/C as the ratio of treated to control. By inhibition is commonly meant the share of the control response that was lost under treatment. Read a low inhibition as little suppression.
